Test [1] has as its target T1, Beta-2 adrenergic receptor (Homo sapiens, UniProt P07550). Kind of test: Antagonist activity at human beta-2 adrenergic receptor expressed in salbutamol-stimulated CHO-K1 cells assessed as CRE-SPAP level by […]. It is filed as functional, cell-based.
Target sequence in this assay (P07550 whole entry): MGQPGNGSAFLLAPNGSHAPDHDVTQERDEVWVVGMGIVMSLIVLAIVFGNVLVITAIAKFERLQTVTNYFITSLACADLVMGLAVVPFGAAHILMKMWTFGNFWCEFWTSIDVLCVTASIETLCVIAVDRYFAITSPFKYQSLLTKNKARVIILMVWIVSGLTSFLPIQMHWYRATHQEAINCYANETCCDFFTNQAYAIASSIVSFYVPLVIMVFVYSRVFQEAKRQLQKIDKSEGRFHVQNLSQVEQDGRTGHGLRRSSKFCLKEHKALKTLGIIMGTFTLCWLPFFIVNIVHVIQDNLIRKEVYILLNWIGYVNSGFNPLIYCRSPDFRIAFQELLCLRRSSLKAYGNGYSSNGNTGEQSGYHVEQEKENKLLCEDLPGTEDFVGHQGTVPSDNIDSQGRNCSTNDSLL
For test [2], the target named is T2, Beta-1 adrenergic receptor (Homo sapiens, UniProt P08588). Kind of test: Antagonist activity at human beta-1 adrenergic receptor site 1 expressed in cimeterol-stimulated CHO-K1 cells assessed as CRE-SPAP level by […]. It is filed as functional, cell-based.
T2 sequence (P08588 whole entry): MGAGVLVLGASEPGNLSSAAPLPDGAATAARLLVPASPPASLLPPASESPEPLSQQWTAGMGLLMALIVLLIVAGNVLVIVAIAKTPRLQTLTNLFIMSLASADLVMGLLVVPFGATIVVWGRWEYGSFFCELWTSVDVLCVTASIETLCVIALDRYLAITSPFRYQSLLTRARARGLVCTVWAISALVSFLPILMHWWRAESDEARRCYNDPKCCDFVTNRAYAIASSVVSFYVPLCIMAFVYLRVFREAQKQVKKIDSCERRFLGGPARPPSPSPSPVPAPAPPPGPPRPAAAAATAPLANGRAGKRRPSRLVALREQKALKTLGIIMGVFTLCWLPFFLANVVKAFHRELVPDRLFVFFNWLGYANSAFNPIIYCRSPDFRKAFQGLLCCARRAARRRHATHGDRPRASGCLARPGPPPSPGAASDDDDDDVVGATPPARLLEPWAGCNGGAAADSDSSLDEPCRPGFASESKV
The target of test [3] is T3, Beta-3 adrenergic receptor (Homo sapiens, UniProt P13945). The test is described as follows: Displacement of [3H]-CGP 12177 from human beta-3 adrenergic receptor expressed in CHOK1 cells. Type of test: cell-based, CHO-K1.
Target sequence in this assay (P13945 whole entry): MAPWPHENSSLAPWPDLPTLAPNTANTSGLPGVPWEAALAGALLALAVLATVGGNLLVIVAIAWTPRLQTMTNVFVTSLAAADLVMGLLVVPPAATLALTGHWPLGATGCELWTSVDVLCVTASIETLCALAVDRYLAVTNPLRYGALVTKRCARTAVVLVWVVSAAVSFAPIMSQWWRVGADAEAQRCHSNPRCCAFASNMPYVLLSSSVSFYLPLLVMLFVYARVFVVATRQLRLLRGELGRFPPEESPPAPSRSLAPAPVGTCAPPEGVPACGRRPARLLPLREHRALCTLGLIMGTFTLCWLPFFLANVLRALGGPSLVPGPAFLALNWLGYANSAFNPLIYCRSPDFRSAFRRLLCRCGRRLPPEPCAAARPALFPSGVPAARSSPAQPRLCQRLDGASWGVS
The target of test [4] is T1, Beta-2 adrenergic receptor. The test is described as follows: Displacement of [3H]-CGP 12177 from human beta-2 adrenergic receptor expressed in CHOK1 cells. It is filed as cell-based, CHO-K1. (Displacement assays read how much labelled ligand stays bound in the presence of the test substance.)
Target sequence in this assay (P07550 whole entry): as the sequence (P07550 whole entry) above
Test [5] addresses T2, Beta-1 adrenergic receptor. Kind of test: Antagonist activity at human beta-1 adrenergic receptor site 2 expressed in CGP 12177-stimulated CHO-K1 cells assessed as CRE-SPAP level by […].
The target in test [6] is T3, Beta-3 adrenergic receptor. The test is described as follows: Antagonist activity at human beta-3 adrenergic receptor expressed in fenoterol-stimulated CHOK1 cells assessed as CRE-SPAP level by […]. It is filed as functional, cell-based, CHO-K1. The gist of the method: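 CHO-K1 cells stably co-expressing human β3-AR (790 fmol/mg protein) and a six-CRE SPAP reporter, grown to confluence. Fenoterol was the stimulating agonist. SPAP secreted into the medium was measured 5–6 h after agonist addition. Fixed antagonist concentrations of 10, 100 or 1000 nM were used. The Stephenson partial-agonist method was used where partial agonism occurred.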
Target sequence in this assay (P13945 whole entry): as the sequence (P13945 whole entry) above

Test [7] has as its target T2, Beta-1 adrenergic receptor. The test is described as follows: biochemical.
The target of test [8] is T3, Beta-3 adrenergic receptor. Kind of test: Partial agonist activity at human beta-3 adrenergic receptor expressed in CHOK1 cells assessed as CRE-SPAP production at 1 uM by […] relative to 10 uM isoprenaline. Type of test: functional, cell-based. Conditions: CHO-K1. The gist of the method: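 CHO-K1 cells co-expressing human β3-AR and a CRE-SPAP reporter. SPAP secretion was measured 5–6 h after ligand addition. The response to 1 μM ligand alone is expressed as a percentage of the response to 10 μM isoprenaline within the same experiment. Values are mean ± SE of n separate experiments.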
Target sequence in this assay (P13945 whole entry, looked up): as the sequence (P13945 whole entry) above

In test [9] the target is T1, Beta-2 adrenergic receptor. The test is described as follows: Binding affinity to human beta-2 adrenergic receptor expressed in CHOK1 cells at 3 nM preincubated with 1 to 100 nM beta-2 adrenergic receptor antagonist ICI 118551 for 30 mins measured after 18 hrs by confocal imaging. Type of test: cell-based. Conditions: CHO-K1. The method, boiled down: (§1)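 Live confocal imaging at room temperature in HEPES-buffered saline. CHO-K1 cells expressing human β2-AR were grown at least 18 h to 80–100% confluence. Where used, antagonists (ICI 118551 1–100 nM; CGP 20712A) were preincubated for 30 min, then 3 nM fluorescent ligand was added for 10 min. Imaging was done in its continued presence, with 633 nm excitation and emission through a 650 nm long-pass filter. Control CHO-K1 cells lacked the receptor.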
Target sequence in this assay (P07550 whole entry, looked up): as the sequence (P07550 whole entry) above

Test [10] addresses T1, Beta-2 adrenergic receptor. Kind of test: Binding affinity to human beta-2 adrenergic receptor expressed in CHOK1 cells at 3 nM preincubated with > 10 uM beta-1 adrenergic receptor antagonist CGP 20712A for 30 mins measured after 18 hrs by confocal imaging. It is filed as cell-based. Conditions: CHO-K1. The gist of the method: as §1
Target sequence in this assay (P07550 whole entry, looked up): as the sequence (P07550 whole entry) above
In test [11] the target is T1, Beta-2 adrenergic receptor. Kind of test: Binding affinity to human beta-2 adrenergic receptor expressed in CHOK1 cells at 3 nM after 18 hrs by confocal imaging. Type of test: cell-based. As to conditions: CHO-K1. The gist of the method: as §1
Target sequence in this assay (P07550 whole entry, looked up): as the sequence (P07550 whole entry) above

Molecules are shown by their SMILES. Calls of active or inactive are those of the source. The calls are words filed in the database; no cut-off is given here.

A word on the Kd: it is the concentration at which binding is half-saturated.

As to `O=C(CCCCCNC(=O)COc1ccc(/C=C/c2ccc3n2[B-](F)(F)[N+]2=C(c4cccs4)C=CC2=C3)cc1)NCCNC[C@H](O)COc1cccc2ccccc12`, the dissociation constant (Kd) in test [1] was 0.427 nM; in test [2] it was 8.32 nM; in test [3], 44.7 nM; in [4], 1.38 nM; in test [5], 91.2 nM; in [6], 26.3 nM. Further, the Kd in [7] is 36.3 nM.

Turning to `O=C(CCCCCNC(=O)COc1ccc(/C=C/c2ccc3n2[B-](F)(F)[N+]2=C(c4cccs4)C=CC2=C3)cc1)NCCCCCCCCNCC(O)COc1cccc2ccccc12` (racemic), the Kd in [1] was 2.51 nM; in [2], 219 nM; in test [3] it was 77.6 nM; in test [4], 5.75 nM; in test [5], under 1000 nM; in test [6] it was 115 nM.

For the compound `O=C(CCCCCNC(=O)COc1ccc(/C=C/c2ccc3n2[B-](F)(F)[N+]2=C(c4cccs4)C=CC2=C3)cc1)NCCOCCOCCNCC(O)COc1cccc2[nH]ccc12` (racemic), the Kd in test [1] was 7.24 nM; in test [2] it was 38 nM; in [3], 380 nM; in test [4] it was 11 nM; in test [5], under 1000 nM; in test [6], 288 nM. In addition, the affinity in [7], expressed as Kd, was 97.7 nM. Further, in test [8], the Activity worked out at 53.2%.

Consider `O=C(CCCCCNC(=O)COc1ccc(/C=C/c2ccc3n2[B-](F)(F)[N+]2=C(c4cccs4)C=CC2=C3)cc1)NCCOCCOCCNCC(O)COc1cccc2ccccc12` (racemic), for which the equilibrium dissociation constant (Kd) in [1] is 0.437 nM; in [2], 41.7 nM; in test [3] it was 295 nM; in test [4], 3.31 nM; in test [5] it was 112 nM; in [6] it was 57.5 nM. This compound showed a dissociation constant Kd in test [7] of 72.4 nM.

As for `O=C(CCCCCNC(=O)COc1ccc(/C=C/c2ccc3n2[B-](F)(F)[N+]2=C(c4cccs4)C=CC2=C3)cc1)NCCCCCCCCNC[C@H](O)COc1cccc2ccccc12`, the Kd is 1.74 nM in test [1]; 52.5 nM in test [2]; 67.6 nM in test [3]; 7.08 nM in test [4]; 794 nM in test [5]; 141 nM in [6]. In addition, binding in test [7] was put at a Kd of 186 nM.

As to `C=CCc1ccccc1OC[C@@H](O)CNCCNC(=O)CCCCCNC(=O)COc1ccc(/C=C/c2ccc3n2[B-](F)(F)[N+]2=C(c4cccs4)C=CC2=C3)cc1`, the Kd in test [1] is 1.82 nM; in [2], 46.8 nM; in test [3], 69.2 nM; in test [4] it was 2.88 nM; in [5] it was 74.1 nM; in test [6] it was 41.7 nM. This compound had a dissociation constant (Kd) in test [7] of 91.2 nM. Further, the Activity in [8] came out at 56.6%.

For `C=CCc1ccccc1OC[C@@H](O)CNCCOCCOCCNC(=O)CCCCCNC(=O)COc1ccc(/C=C/c2ccc3n2[B-](F)(F)[N+]2=C(c4cccs4)C=CC2=C3)cc1`, the Kd in test [1] is 0.427 nM; in test [2] it was 7.59 nM; in test [3] it was 100 nM; in [4] it was 0.933 nM; in test [5], 41.7 nM; in test [6], 61.7 nM. Moreover, the affinity in test [7], expressed as Kd, was 22.4 nM. For the same compound, the Activity in test [8] is 63.5%.

For the compound `C=CCc1ccccc1OCC(O)CNCCNC(=O)CCCCCNC(=O)COc1ccc(/C=C/c2ccc3n2[B-](F)(F)[N+]2=C(c4cccs4)C=CC2=C3)cc1` (racemic), the Kd was 1.58 nM in test [1]; 43.7 nM in [2]; 46.8 nM in [3]; 2.34 nM in test [4]; 120 nM in test [5]; 23.4 nM in test [6]. In test [7], the equilibrium dissociation constant (Kd) was 55 nM. Besides, in test [8], the Activity amounted to 60.6%.

Regarding `O=C(CCCCCNC(=O)COc1ccc(/C=C/c2ccc3n2[B-](F)(F)[N+]2=C(c4cccs4)C=CC2=C3)cc1)NCCNCC(O)COc1cccc2ccccc12` (racemic), the dissociation constant (Kd) in test [1] is 2.57 nM; in [2] it was 75.9 nM; in [3], 93.3 nM; in [4], 2.75 nM; in test [5], 355 nM; in test [6], 63.1 nM. The Kd in test [7] was 89.1 nM.

As for `C=CCc1ccccc1OCC(O)CNCCOCCOCCNC(=O)CCCCCNC(=O)COc1ccc(/C=C/c2ccc3n2[B-](F)(F)[N+]2=C(c4cccs4)C=CC2=C3)cc1` (racemic), the Kd in test [1] is 0.617 nM; in test [2] it was 17.4 nM; in test [3], 81.3 nM; in test [4] it was 1.23 nM; in [5] it was 77.6 nM; in test [6], 57.5 nM. In [7], binding was characterised by a dissociation constant (Kd) of 31.6 nM. In addition, the Activity in test [8] was determined as 49.6%.

Take `O=C(CCCCCNC(=O)COc1ccc(/C=C/c2ccc3n2[B-](F)(F)[N+]2=C(c4cccs4)C=CC2=C3)cc1)NCCCCNCC(O)COc1cccc2ccccc12` (racemic): the equilibrium dissociation constant (Kd) in [1] is 0.741 nM; in test [2], 30.9 nM; in test [3], 105 nM; in test [4], 1.35 nM; in [5], 240 nM; in test [6], 79.4 nM. Also, in [7], the Kd is 56.2 nM.

`O=C(CCCCCNC(=O)COc1ccc(/C=C/c2ccc3n2[B-](F)(F)[N+]2=C(c4cccs4)C=CC2=C3)cc1)NCCCCNC[C@H](O)COc1cccc2ccccc12`: the Kd is 0.275 nM in test [1]; 13.5 nM in [2]; 123 nM in [3]; 0.724 nM in test [4]; 182 nM in test [5]; 151 nM in test [6]. The compound further showed a Kd in test [7] of 33.1 nM.

As for `C=CCc1ccccc1OCC(O)CNC(C)C` (stereo not drawn), the Activity in [8] amounted to 62.4%.

For the compound `CC(C)NCC(O)COc1cccc2[nH]ccc12` (stereo not drawn), the Activity in test [8] was 85.2%.

Regarding `O=C(CCCCCNC(=O)COc1ccc(/C=C/c2ccc3n2[B-](F)(F)[N+]2=C(c4cccs4)C=CC2=C3)cc1)NCCOCCOCCNC[C@H](O)COc1cccc2ccccc12`, the Kd in test [1] was 0.295 nM; in [2] it was 3.47 nM; in [3], 81.3 nM; in test [4], 0.617 nM; in [5] it was 67.6 nM; in test [6], 107 nM. The compound further had a dissociation constant Kd in [7] of 17.4 nM. The outcome in [9], in test [10] and in test [11] was inactive.

`O=C(CCCCCNC(=O)COc1ccc(/C=C/c2ccc3n2[B-](F)(F)[N+]2=C(c4cccs4)C=CC2=C3)cc1)NCCNCC(O)COc1cccc2[nH]ccc12` (racemic): the Kd in test [1] is 30.2 nM; in test [2], 302 nM; in [3], 331 nM; in test [4], 46.8 nM; in test [5], under 1000 nM; in [6], 178 nM. The same compound gave a dissociation constant Kd in test [7] of 871 nM. Besides, the Activity in test [8] came out at 49.4%.
